# Experimental data from ChEMBL document CHEMBL1782042, “Efficient microwave-assisted synthesis and antitumor activity of novel 4,4'-methylenebis[2-(3-aryl-4,5-dihydro-1H-pyrazol-5-yl)phenols]” (Eur J Med Chem, 2011).
# How the values were obtained:
# [1] = test system: HOP-92; assay: Cytotoxicity against human HOP92 cells; assay type: cell-based
# How it was run: (§1)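 NCI 60 human tumour cell line screen, second stage at five concentrations (100, 10, 1.0, 0.1 and 0.01 μM). Continuous drug exposure for 48 h, with cell growth estimated by sulforhodamine B protein staining. GI50 is the drug concentration giving a 50% reduction in net protein increase relative to control cells over the incubation.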
# [2] = test system: MCF7; assay: Cytotoxicity against human MCF7 cells; assay type: cell-based; how it was run: as §1
# [3] = test system: MDA-MB-435; assay: Cytotoxicity against human MDA-MB-435 cells; assay type: cell-based; how it was run: as §1
# [4] = test system: HCC 2998; assay: Cytotoxicity against human HCC2998 cells; assay type: cell-based; how it was run: as §1
# [5] = test system: SF-295; assay: Anticancer activity against human SF295 cells after 48 hrs by sulforhodamine B assay; assay type: functional; settings: SF-295, 48 h
# How it was run: (§2)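 NCI 60-cell-line in vitro screen, second stage: five concentration levels (100, 10, 1.0, 0.1 and 0.01 μM) with 48 h continuous drug exposure. Cell growth was estimated by sulforhodamine B protein staining. GI50 is the drug concentration that gives a 50% reduction in net protein increase relative to control cells over the incubation.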
# [6] = test system: MDA-MB-468; assay: Anticancer activity against human MDA-MB-468 cells after 48 hrs by sulforhodamine B assay; assay type: functional; settings: MDA-MB-468, 48 h; how it was run: as §2
# [7] = test system: PC-3; assay: Cytotoxicity against human PC3 cells; assay type: cell-based; how it was run: as §1
# [8] = test system: KM12; assay: Cytotoxicity against human KM12 cells; assay type: cell-based; how it was run: as §1
# [9] = test system: SK-MEL-28; assay: Anticancer activity against human SK-MEL-28 cells after 48 hrs by sulforhodamine B assay; assay type: functional; settings: SK-MEL-28, 48 h; how it was run: as §2
# [10] = test system: OVCAR-3; assay: Anticancer activity against human OVCAR3 cells after 48 hrs by sulforhodamine B assay; assay type: functional; settings: OVCAR-3, 48 h; how it was run: as §2
# [11] = test system: OVCAR-4; assay: Anticancer activity against human OVCAR4 cells after 48 hrs by sulforhodamine B assay; assay type: functional; settings: OVCAR-4, 48 h; how it was run: as §2
# [12] = test system: TK-10; assay: Anticancer activity against human TK10 cells after 48 hrs by sulforhodamine B assay; assay type: functional; settings: TK-10, 48 h
# How it was run: (§3)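 NCI 60-cell-line screen, second stage. Five concentration levels (100, 10, 1.0, 0.1 and 0.01 μM), 48 h continuous drug exposure. Cell growth was estimated by sulforhodamine B protein staining. GI50 is the concentration giving a 50% reduction in net protein increase relative to control cells over the drug incubation. Compounds entered this stage after an earlier single-dose screen.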
# [13] = test system: SR; assay: Anticancer activity against human SR cells after 48 hrs by sulforhodamine B assay; assay type: functional; how it was run: as §3
# [14] = test system: KM12; assay: Anticancer activity against human KM12 cells after 48 hrs by sulforhodamine B assay; assay type: functional; settings: KM12, 48 h; how it was run: as §2
# [15] = test system: MDA-MB-435; assay: Anticancer activity against human MDA-MB-435 cells after 48 hrs by sulforhodamine B assay; assay type: functional; settings: MDA-MB-435, 48 h; how it was run: as §2
# [16] = test system: IGROV-1; assay: Cytotoxicity against human IGROV1 cells; assay type: cell-based; how it was run: as §1
# [17] = test system: MDA-MB-468; assay: Cytotoxicity against human MDA-MB-468 cells; assay type: cell-based; how it was run: as §1
# [18] = test system: ACHN; assay: Cytotoxicity against human ACHN cells; assay type: cell-based; how it was run: as §1
# [19] = test system: M14; assay: Anticancer activity against human M14 cells after 48 hrs by sulforhodamine B assay; assay type: functional; settings: M14, 48 h; how it was run: as §2
# [20] = test system: MOLT-4; assay: Cytotoxicity against human MOLT4 cells; assay type: cell-based; how it was run: as §1
# [21] = test system: PC-3; assay: Anticancer activity against human PC3 cells after 48 hrs by sulforhodamine B assay; assay type: functional; settings: PC-3, 48 h; how it was run: as §2
# [22] = test system: SF-268; assay: Anticancer activity against human SF268 cells after 48 hrs by sulforhodamine B assay; assay type: functional; settings: SF-268, 48 h; how it was run: as §2
# [23] = test system: NCI-H226; assay: Cytotoxicity against human NCI-H226 cells; assay type: cell-based; how it was run: as §1
# [24] = test system: HCT-15; assay: Cytotoxicity against human HCT15 cells; assay type: cell-based; how it was run: as §1
# [25] = test system: HOP-62; assay: Cytotoxicity against human HOP62 cells; assay type: cell-based; how it was run: as §1
# [26] = test system: SK-OV-3; assay: Cytotoxicity against human SKOV3 cells; assay type: cell-based; how it was run: as §1
# [27] = test system: UACC-257; assay: Cytotoxicity against human UACC257 cells; assay type: cell-based
# How it was run: (§4)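 NCI 60 human tumour cell line screen; five concentration levels (100, 10, 1.0, 0.1 and 0.01 μM), 48 h continuous drug exposure. Cell growth estimated by sulforhodamine B (SRB) protein staining. GI50 taken as the drug concentration giving a 50% reduction in net protein increase relative to control cells over the incubation.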
# [28] = test system: UACC-62; assay: Anticancer activity against human UACC62 cells after 48 hrs by sulforhodamine B assay; assay type: functional; settings: UACC-62, 48 h; how it was run: as §3
# [29] = test system: EKVX; assay: Anticancer activity against human EKVX cells after 48 hrs by sulforhodamine B assay; assay type: functional; how it was run: as §2
# [30] = test system: HT-29; assay: Cytotoxicity against human HT-29 cells; assay type: cell-based; how it was run: as §1
# [31] = test system: LOX IMVI; assay: Anticancer activity against human LOXIMVI cells after 48 hrs by sulforhodamine B assay; assay type: functional; how it was run: as §2
# [32] = test system: RPMI-8226; assay: Cytotoxicity against human RPMI8226 cells; assay type: cell-based; how it was run: as §1
# [33] = test system: SK-MEL-2; assay: Cytotoxicity against human SK-MEL-2 cells; assay type: cell-based; how it was run: as §1
# [34] = test system: HOP-62; assay: Anticancer activity against human HOP62 cells after 48 hrs by sulforhodamine B assay; assay type: functional; settings: HOP-62, 48 h; how it was run: as §2
# [35] = test system: SNB-19; assay: Cytotoxicity against human SNB19 cells; assay type: cell-based; how it was run: as §4
# [36] = test system: SK-OV-3; assay: Anticancer activity against human SKOV3 cells after 48 hrs by sulforhodamine B assay; assay type: functional; settings: SK-OV-3, 48 h; how it was run: as §2
# [37] = test system: EKVX; assay: Cytotoxicity against human EKVX cells; assay type: cell-based; how it was run: as §1
# [38] = test system: ACHN; assay: Anticancer activity against human ACHN cells after 48 hrs by sulforhodamine B assay; assay type: functional; how it was run: as §2
# [39] = test system: SW-620; assay: Cytotoxicity against human SW620 cells; assay type: cell-based; how it was run: as §4
# [40] = test system: SK-MEL-2; assay: Anticancer activity against human SK-MEL-2 cells after 48 hrs by sulforhodamine B assay; assay type: functional; settings: SK-MEL-2, 48 h; how it was run: as §2
# [41] = test system: HT-29; assay: Anticancer activity against human HT-29 cells after 48 hrs by sulforhodamine B assay; assay type: functional; settings: HT-29, 48 h; how it was run: as §2
# [42] = test system: COLO 205; assay: Cytotoxicity against human COLO205 cells; assay type: cell-based; how it was run: as §1
# [43] = test system: Malme-3M; assay: Cytotoxicity against human MALME-3M cells; assay type: cell-based; how it was run: as §1
# [44] = test system: SF-539; assay: Cytotoxicity against human SF539 cells; assay type: cell-based; how it was run: as §1
# [45] = test system: U-251; assay: Cytotoxicity against human U251 cells; assay type: cell-based; how it was run: as §4
# [46] = test system: NCI-H226; assay: Anticancer activity against human NCI-H226 cells after 48 hrs by sulforhodamine B assay; assay type: functional; settings: NCI-H226, 48 h; how it was run: as §2
# [47] = test system: OVCAR-8; assay: Cytotoxicity against human OVCAR8 cells; assay type: cell-based; how it was run: as §1
# [48] = test system: SNB-19; assay: Anticancer activity against human SNB19 cells after 48 hrs by sulforhodamine B assay; assay type: functional; settings: SNB-19, 48 h; how it was run: as §2
# [49] = test system: SNB-75; assay: Cytotoxicity against human SNB75 cells; assay type: cell-based; how it was run: as §4
# [50] = test system: A549; assay: Cytotoxicity against human A549 cells; assay type: cell-based; how it was run: as §1
# [51] = test system: HOP-92; assay: Anticancer activity against human HOP92 cells after 48 hrs by sulforhodamine B assay; assay type: functional; settings: HOP-92, 48 h; how it was run: as §2
# [52] = test system: SK-MEL-5; assay: Anticancer activity against human SK-MEL-5 cells after 48 hrs by sulforhodamine B assay; assay type: functional; settings: SK-MEL-5, 48 h; how it was run: as §2
# [53] = test system: NCI/ADR-RES; assay: Anticancer activity against human NCI/ADR-RES cells after 48 hrs by sulforhodamine B assay; assay type: functional; how it was run: as §2
# [54] = test system: BT-549; assay: Anticancer activity against human BT549 cells after 48 hrs by sulforhodamine B assay; assay type: functional; settings: BT-549, 48 h; how it was run: as §2
smiles,measurement,setting,value
Oc1ccc(Cc2ccc(O)c(C3CC(c4ccc(Cl)cc4)=NN3)c2)cc1C1CC(c2ccc(Cl)cc2)=NN1 (centres undefined),LC50,[1],> 100 µM
same,LC50,[2],> 100 µM
same,LC50,[3],> 100 µM
same,LC50,[4],> 100 µM
same,GI50,[5],1.47 µM
same,GI50,[6],3.5 µM
same,LC50,[7],> 100 µM
same,LC50,[8],> 100 µM
same,GI50,[9],9.84 µM
same,GI50,[10],2.59 µM
same,GI50,[11],3.54 µM
same,GI50,[12],5.34 µM
same,GI50,[13],1.83 µM
same,GI50,[14],3.09 µM
same,GI50,[15],3.21 µM
same,LC50,[16],> 100 µM
same,LC50,[17],> 100 µM
same,LC50,[18],> 100 µM
same,GI50,[19],4.45 µM
same,LC50,[20],> 100 µM
same,GI50,[21],3.32 µM
same,GI50,[22],3.22 µM
same,LC50,[23],> 100 µM
same,LC50,[24],> 100 µM
same,LC50,[25],> 100 µM
same,LC50,[26],> 100 µM
same,LC50,[27],> 100 µM
same,GI50,[28],3.16 µM
same,GI50,[29],2.77 µM
same,LC50,[30],> 100 µM
same,GI50,[31],1.82 µM
same,LC50,[32],> 100 µM
same,LC50,[33],85.5 µM
same,GI50,[34],4.16 µM
same,LC50,[35],> 100 µM
same,GI50,[36],4.43 µM
same,LC50,[37],> 100 µM
same,GI50,[38],3.63 µM
same,LC50,[39],> 100 µM
same,GI50,[40],3.23 µM
same,GI50,[41],7.25 µM
same,LC50,[42],> 100 µM
same,LC50,[43],> 100 µM
same,LC50,[44],> 100 µM
same,LC50,[45],> 100 µM
same,GI50,[46],4.74 µM
same,LC50,[47],> 100 µM
same,GI50,[48],3.64 µM
same,LC50,[49],> 100 µM
same,LC50,[50],> 100 µM
same,GI50,[51],3.39 µM
same,GI50,[52],3.36 µM
same,GI50,[53],2.24 µM
same,GI50,[54],4.78 µM
